Measurements taken from ChEMBL document CHEMBL4400546, “A Cinchona Alkaloid Antibiotic That Appears To Target ATP Synthase in Streptococcus pneumoniae” (J Med Chem, 2019).
≈ marks a conversion by molar mass, not a printed value. Calls of active or inactive are those of the source. No cut-off for these calls is given here.

Tests used:
[1] = system: Streptococcus pneumoniae; test: Bactericidal activity against Streptococcus pneumoniae D39 assessed as fold reduction in CFU at 5 times MIC after 3 hrs by time-kill assay relative to control; format: functional
Outline: (§1)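 Time-kill in S. pneumoniae D39 at multiples of MIC. Killing is followed by OD620 up to 18 h, with CFU determined at each time point by plating. Vancomycin is the positive control. Four independent experiments.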

[2] = Mitochondrial toxicity in human HepG2 cells assessed as reduction in cell viability after 24 hrs in presence of galactose by CellTiter-Glo assay; format: cell-based
Outline: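 HepG2 cells are grown in DMEM supplemented with 10 mM galactose or 10 mM glucose and treated for 24 h. Viability is read by CellTiter-Glo luminescence. The CC90 is the concentration inhibiting 90% of cell viability, taken from dose–response curves. Oligomycin and tamoxifen serve as controls.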

[3] = Mitochondrial toxicity in human HepG2 cells assessed as reduction in cell viability after 24 hrs in presence of glucose by CellTiter-Glo assay; format: cell-based
Outline: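 HepG2 cells grown in DMEM with 10 mM glucose, treated 24 h; viability read by CellTiter-Glo luminescence. Value is the concentration giving 90% loss of viability (CC90) from dose-response curves, top concentration 300 µM.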

[4] = system: Streptococcus pneumoniae; test: Potentiation of rifampicin-induced antibacterial activity against Streptococcus pneumoniae D39 at 2 times MIC after 20 hrs by checkerboard assay; format: functional
Outline: (§2)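 Checkerboard combination assay in S. pneumoniae D39 with the partner antibiotic. Fractional inhibitory concentration indices were calculated, and the minimum FICI was taken per combination. Three to four independent checkerboards were run.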

[5] = system: Streptococcus pneumoniae; test: Potentiation of penicillin-induced antibacterial activity against Streptococcus pneumoniae D39 at 2 times MIC after 20 hrs by checkerboard assay; format: functional; outline: as §2
[6] = system: Streptococcus pneumoniae; test: Potentiation of levofloxacin-induced antibacterial activity against Streptococcus pneumoniae D39 at 2 times MIC after 20 hrs by checkerboard assay; format: functional; outline: as §2
[7] = system: Streptococcus pneumoniae; test: Antibacterial activity against Streptococcus pneumoniae D39 after 20 hrs by CLSI-based microdilution method; format: functional; conditions: D39, 20 h
[8] = Cytotoxicity against human HepG2 cells assessed as reduction in cell viability after 48 hrs by Alamar Blue assay; format: cell-based
[9] = system: Streptococcus pneumoniae; test: Bactericidal activity against Streptococcus pneumoniae D39 after 24 hrs; format: functional; conditions: D39, 24 h
[10] = system: Streptococcus pneumoniae; test: Bacteriostatic activity against Streptococcus pneumoniae D39 at 1 to 5 times MIC after 18 hrs by time-kill assay; format: functional, organism-based; outline: as §1
[11] = system: Streptococcus pneumoniae; test: Bacteriostatic activity against Streptococcus pneumoniae D39 up 100 times MIC after 18 hrs by time-kill assay; format: functional, organism-based; outline: as §1
[12] = system: Streptococcus pneumoniae; test: Antibacterial activity against Streptococcus pneumoniae R6 after 20 hrs by CLSI-based microdilution method; format: functional; conditions: R6, 20 h
[13] = system: Streptococcus pneumoniae; test: Bacteriostatic activity against Streptococcus pneumoniae D39 assessed as resistant frequency at 4 to 16 times MIC after 24 hrs by time-kill assay; format: functional, organism-based
[14] = system: Streptococcus pneumoniae; test: Antibacterial activity against amoxicillin/penicillin/cefotaxime/erythromycin/tetracycline-resistant Streptococcus pneumoniae TH2784 (19F) after 20 hrs by CLSI-based microdilution method; format: functional
[15] = system: Streptococcus pneumoniae; test: Antibacterial activity against amoxicillin/penicillin/chloramphenicol/erythromycin/meropenem/cefotaxime-resistant Streptococcus pneumoniae TH2582 (19A) after 20 hrs by CLSI-based microdilution method; format: functional
[16] = system: Streptococcus pneumoniae; test: Antibacterial activity against amoxicillin/penicillin/erythromycin/ertapenem/moxifloxacin/cefotaxime-resistant Streptococcus pneumoniae TH2889 (6B) after 20 hrs by CLSI-based microdilution method; format: functional
[17] = system: Streptococcus pneumoniae; test: Antibacterial activity against penicillin/erythromycin/meropenem/tetracycline-resistant Streptococcus pneumoniae TH2863 (19F) after 20 hrs by CLSI-based microdilution method; format: functional
[18] = system: Streptococcus pneumoniae; test: Antibacterial activity against optochin-resistant Streptococcus pneumoniae R6 expressing atpE G142C mutant after 20 hrs by CLSI-based microdilution method; format: functional; conditions: R6, 20 h
[19] = system: Streptococcus pneumoniae; test: Antibacterial activity against optochin-resistant Streptococcus pneumoniae R6 expressing atpE G145A mutant after 20 hrs by CLSI-based microdilution method; format: functional; conditions: R6, 20 h
[20] = system: Streptococcus pneumoniae D39; test: Inhibition of wild-type Streptococcus pneumoniae D39 ATP synthase atpE assessed as intracellular pH at 0.0625 ug/ml measured at 5 mins by pH-sensitive GFP-based fluorescence assay (reference value: 7.34 +/- 0.04); format: cell-based
Outline: (§3)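 S. pneumoniae D39 WT and isogenic atpE G142C or G145A mutants carry a plasmid-borne ratiometric pH-sensitive GFP biosensor. Cells are in PBS pH 7.2 with 10 mM glucose and are treated with compound, DMSO (0.5% v/v) or CCCP (10 µM). Intracellular pH is read immediately and at 5-min intervals. Two independent experiments, each in triplicate.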

[21] = system: Streptococcus pneumoniae D39; test: Inhibition of wild-type Streptococcus pneumoniae D39 ATP synthase atpE assessed as intracellular pH at 0.25 ug/ml measured at 5 mins by pH-sensitive GFP-based fluorescence assay (reference value: 7.34 +/- 0.04); format: cell-based; outline: as §3
[22] = system: Streptococcus pneumoniae D39; test: Inhibition of wild-type Streptococcus pneumoniae D39 ATP synthase atpE assessed as intracellular pH at 8 ug/ml measured at 5 mins by pH-sensitive GFP-based fluorescence assay (reference value: 7.34 +/- 0.04); format: cell-based; outline: as §3
[23] = system: Streptococcus pneumoniae D39; test: Inhibition of wild-type Streptococcus pneumoniae D39 ATP synthase atpE assessed as intracellular pH at 0.0625 ug/ml measured immediately post treatment by pH-sensitive GFP-based fluorescence assay (reference value: 7.34 +/- 0.04); format: cell-based; outline: as §3
[24] = system: Streptococcus pneumoniae D39; test: Inhibition of wild-type Streptococcus pneumoniae D39 ATP synthase atpE assessed as intracellular pH at 0.25 ug/ml measured at 10 mins by pH-sensitive GFP-based fluorescence assay (reference value: 7.34 +/- 0.04); format: cell-based; outline: as §3
[25] = system: Streptococcus pneumoniae D39; test: Inhibition of wild-type Streptococcus pneumoniae D39 ATP synthase atpE assessed as intracellular pH at 0.25 ug/ml measured at 15 mins by pH-sensitive GFP-based fluorescence assay (reference value: 7.34 +/- 0.04); format: cell-based; outline: as §3
[26] = system: Streptococcus pneumoniae D39; test: Inhibition of wild-type Streptococcus pneumoniae D39 ATP synthase atpE G142C mutant assessed as change in intracellular pH at 0.25 ug/ml measured at 5 mins by pH-sensitive GFP-based fluorescence assay (reference value: 7.34 +/- 0.04); format: cell-based; outline: as §3
[27] = system: Streptococcus pneumoniae D39; test: Inhibition of wild-type Streptococcus pneumoniae D39 ATP synthase atpE G142C mutant assessed as reduction in intracellular pH at >0.25 to 8 ug/ml measured at 5 mins by pH-sensitive GFP-based fluorescence assay; format: cell-based; outline: as §3
[28] = system: Streptococcus pneumoniae D39; test: Inhibition of wild-type Streptococcus pneumoniae D39 ATP synthase atpE G145 mutant assessed as reduction in intracellular pH at >2 ug/ml measured at 5 mins by pH-sensitive GFP-based fluorescence assay; format: cell-based; outline: as §3
[29] = system: Staphylococcus aureus; test: Antibacterial activity against Staphylococcus aureus TH4114 after 20 hrs by CLSI-based microdilution method; format: functional; conditions: TH4114, 20 h
[30] = system: Streptococcus pyogenes; test: Antibacterial activity against Streptococcus pyogenes ST157 after 20 hrs by CLSI-based microdilution method; format: functional; conditions: ST157, 20 h
[31] = system: Streptococcus mitis; test: Antibacterial activity against Streptococcus mitis ST138 after 20 hrs by CLSI-based microdilution method; format: functional; conditions: ST138, 20 h
[32] = system: Enterococcus faecium; test: Antibacterial activity against Enterococcus faecium TH6064 after 20 hrs by CLSI-based microdilution method; format: functional; conditions: TH6064, 20 h
[33] = system: Enterobacter cloacae; test: Antibacterial activity against Enterobacter cloacae TH11715 after 20 hrs by CLSI-based microdilution method; format: functional; conditions: TH11715, 20 h
[34] = system: Escherichia coli; test: Antibacterial activity against Escherichia coli TH4746 after 20 hrs by CLSI-based microdilution method; format: functional; conditions: TH4746, 20 h
[35] = system: Klebsiella pneumoniae; test: Antibacterial activity against Klebsiella pneumoniae ATCC 13883 after 20 hrs by CLSI-based microdilution method; format: functional; conditions: ATCC 13883, 20 h
[36] = system: Acinetobacter baumannii; test: Antibacterial activity against Acinetobacter baumannii TH9781 after 20 hrs by CLSI-based microdilution method; format: functional; conditions: TH9781, 20 h
[37] = system: Pseudomonas aeruginosa; test: Antibacterial activity against Pseudomonas aeruginosa TH4090 after 20 hrs by CLSI-based microdilution method; format: functional; conditions: TH4090, 20 h
[38] = system: Mycobacterium tuberculosis; test: Antibacterial activity against Mycobacterium tuberculosis H37Rv after […] by CLSI-based microdilution method; format: functional
[39] = system: Streptococcus pneumoniae; test: Potentiation of vancomycin-induced antibacterial activity against Streptococcus pneumoniae D39 at 2 times MIC after 20 hrs by checkerboard assay; format: functional; outline: as §2
[40] = system: Streptococcus pneumoniae; test: Bacteriostatic activity against Streptococcus pneumoniae D39 at 1 to 5 times MIC using 10^7CFU inoculum after 18 hrs by time-kill assay; format: functional, organism-based; outline: as §1

## CN[C@H](CC(C)C)C(=O)N[C@H]1C(=O)N[C@@H](CC(N)=O)C(=O)N[C@H]2C(=O)N[C@H]3C(=O)N[C@H](C(=O)N[C@H](C(=O)O)c4cc(O)cc(O)c4-c4cc3ccc4O)[C@H](O)c3ccc(c(Cl)c3)Oc3cc2cc(c3O[C@@H]2O[C@H](CO)[C@@H](O)[C@H](O)[C@H]2O[C@H]2C[C@](C)(N)[C@H](O)[C@H](C)O2)Oc2ccc(cc2Cl)[C@H]1O [VANCOMYCIN]
[1]
  fold change (FC): 1000

## CC=C1C[N@]2CC[C@H]1C[C@H]2[C@H](O)c1ccnc2ccc(OC3CCC3)cc12
[2]
  CC90 at 24 h: 150 µM
[3]
  CC90 at 24 h: 150 µM
[4]
  FIC: 0.63 - 1
[5]
  FIC: 0.63 - 1
[6]
  FIC: 0.63 - 1
[7]
  MIC: 0.7 µM (≈ 0.255 µg/mL)
[8]
  CC50 at 48 h: 56 µM
[9]
  MBC: 1 to 2 µg/mL (≈ 2.74 to 5.49 µM)
[10]
  Activity: Active
[11]
  Activity: Active
[12]
  MIC: 0.5 µg/mL (≈ 1.37 µM)
[13]
  Activity: Active
[14]
  MIC: 0.5 µg/mL (≈ 1.37 µM)
[15]
  MIC: 0.25 to 0.5 µg/mL (≈ 0.686 to 1.37 µM)
[16]
  MIC: 0.5 µg/mL (≈ 1.37 µM)
[17]
  MIC: 0.5 to 1 µg/mL (≈ 1.37 to 2.74 µM)
[18]
  MIC: 8 to 16 µg/mL (≈ 21.9 to 43.9 µM)
[19]
  MIC: 4 µg/mL (≈ 11 µM)
[20]
  pH: 7.02
[21]
  pH: 6.82
[22]
  pH: 6.66
[23]
  pH: 7.11
[24]
  pH: 6.68
[25]
  deltapH: -0.52
[26]
  deltapH: < 0.03
[27]
  inhibition: Active
[28]
  inhibition: Active
[29]
  MIC: 128 µg/mL (≈ 351 µM)
[30]
  MIC: 32 µg/mL (≈ 87.8 µM)
[31]
  MIC: 16 µg/mL (≈ 43.9 µM)
[32]
  MIC: 64 to 128 µg/mL (≈ 176 to 351 µM)
[33]
  MIC: > 128 µg/mL
[34]
  MIC: > 128 µg/mL
[35]
  MIC: 128 µg/mL (≈ 351 µM)
[36]
  MIC: 128 µg/mL (≈ 351 µM)
[37]
  MIC: > 128 µg/mL
[38]
  MIC: > 256 µg/mL
[39]
  FIC: 0.63 - 1
[40]
  Activity: Active
